FXN GAA850 act: activators of GAA850 frataxin (FXN) promoter; activation, % at 6 µM; HEK293 lucGAA850 FXN promoter luciferase reporter, 24 h; percent of 10 µM SAHA response; 360,000 compounds, 0.56% hits;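 active = activation above the average of all compounds screened plus 3 SD, cutoff fixed separately per campaign, cut at about 7.5% in these data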;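 note: 0% = DMSO wells and 100% = 10 µM SAHA wells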
ABCB6 inh MLPCN: blocks the human ABCB6 transporter; Q9NP58; 360,000 compounds, 0.19% hits; fluorescence ratio to DMSO, % at 10 µM; K562-ABCB6 porphyrin accumulation, flow cytometry, 1 h; hits give low values; AID 602162;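 active = fluorescence ratio to DMSO below 75%, the collection mean minus 3 SD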;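 note: signal is porphyrin accumulated inside mitochondria; 100% equals median channel fluorescence of DMSO control wells; lower ratio means ABCB6 inhibition with less porphyrin fluorescence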
SR-BI DiI-HDL act: enhances SR-BI lipid uptake from DiI-HDL; activation, % at 12.5 µM; CHO ldlA[mSR-BI] cells, DiI-HDL uptake fluorescence, 3 h; 100 = double the neutral-control signal; 320,000 compounds, 0.096% hits;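 active = mean replicate activation of at least 60% and every replicate at or above 60%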;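 note: 0% = median plate neutral-control signal and 100% = twice that signal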
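Material: SR-BI-overexpressing, LDLR-lacking CHO cells; schedule: compound exposure 3 h, 37 °C; reagent: DiI-labelled HDL at 10 µg/mL final; technique: bottom-read fluorescence, 550/595 nm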
SR-BI DiI inh: mouse SR-BI HDL lipid transfer inhibition; Q61009; ldlA[mSR-BI] CHO cells, DiI-HDL uptake fluorescence, 3 h; inhibition, % at 12.5 µM; 320,000 compounds, 0.96% hits; AID 488896;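 active = mean replicate inhibition of at least 70% and a set share of replicates each scoring 70 or more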;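 note: 0% = median of neutral control wells and 100% = median of positive control wells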
Target sequence (Q61009 whole entry, looked up): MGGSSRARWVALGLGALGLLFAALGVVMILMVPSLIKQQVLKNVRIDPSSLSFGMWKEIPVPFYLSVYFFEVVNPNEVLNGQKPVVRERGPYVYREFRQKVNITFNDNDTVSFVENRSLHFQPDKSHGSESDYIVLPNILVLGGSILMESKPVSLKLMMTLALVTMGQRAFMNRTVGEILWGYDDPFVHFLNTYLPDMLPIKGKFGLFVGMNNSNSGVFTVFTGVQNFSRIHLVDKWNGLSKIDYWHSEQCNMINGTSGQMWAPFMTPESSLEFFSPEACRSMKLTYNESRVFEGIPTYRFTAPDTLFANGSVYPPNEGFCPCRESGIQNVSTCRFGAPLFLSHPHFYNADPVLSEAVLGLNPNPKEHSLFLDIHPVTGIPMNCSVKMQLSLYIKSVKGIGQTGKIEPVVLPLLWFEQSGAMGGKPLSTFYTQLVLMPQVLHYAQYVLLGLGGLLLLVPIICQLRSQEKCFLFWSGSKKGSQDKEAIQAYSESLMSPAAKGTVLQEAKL
HIF act: HIF pathway transcriptional activation | U2OS HRE-luciferase reporter, luminescence; normalized: DMSO 0%, desferrioxamine 100% | activation, % at 7.5 µM (by protocol) | 300,000 compounds, 0.32% hits | AID 1910;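 active = mean activation of at least 10% of the iron chelator positive control signal, with at least half of replicates also reaching 10%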
AHR act: activates the human aryl hydrocarbon receptor; P35869; AHR-responsive luciferase reporter cells, luminescence; activation, % at 5 µM; 320,000 compounds, 2.5% hits; in the data active = activation above about 47%;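 note: 0% = vehicle wells and 100% = reference agonist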
ABCB6 inh CP1: human ABCB6 transporter inhibition | shares compounds with ABCB6 inh MLPCN | K562-ABCB6 porphyrin accumulation, flow cytometry, 1 h; hits give low values | ratio response (% of DMSO), % at 10 µM | 700 tested, under 10 active | AID 602430;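 active = repeat-averaged ratio response below 75% of DMSO, the collection mean minus 3 SD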;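 note: median porphyrin fluorescence at 575 nm with 488 nm excitation from mitochondria; lower ratio means less porphyrin signal so ABCB6 inhibition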
Starred values were filed as active, the others as inactive; ? = inconclusive; · = no result shown. A selection: hits, their analogues and other compounds. The true share with any hit is near 3.9%.

SMILES	FXN GAA850 act	ABCB6 inh MLPCN	SR-BI DiI-HDL act	SR-BI DiI inh	HIF act	AHR act	ABCB6 inh CP1
O=c1c(C(c2ccc(Br)cc2)c2c(O)nc3n(c2=O)CCS3)c(O)nc2n1CCS2	0	74*	24	-24	0	-2	102
O=C(O)CCC(=O)N1N=C(c2cccs2)CC1c1ccc(Br)cc1 (centres undefined)	3	96	6	-6	0	6	·
COc1cc(C(C[N+](=O)[O-])c2c(C)[nH]c3ccccc23)cc(OC)c1OC (centres undefined)	-1	74*	2	-2	0	16	103
NC(=O)CSc1nnc(Cn2c(=O)sc3ccccc32)n1-c1cccc(Cl)c1	2	66*	-1	1	0	-1	99
O=C(c1cc(-c2ccncc2)nc2ccccc12)N1CCN(c2ccccn2)CC1	-5	69*	0	0	2	1	100
CC1=NN(C(=O)c2ccncc2)C(=O)C1N=Nc1ccc2ccccc2c1 (centres undefined)	1	100	-4	4	·	·	·
CCOCCCNC(=O)c1c[nH]c2ccc(S(=O)(=O)Nc3cccc(OC)c3)cc2c1=O	-1	95	13	-13	-33	8	·
CCOC(=O)c1ccc(Nc2nc(C(=O)OCC)nc3ccccc23)cc1	-3	95	-46	46	0	5	·
Cc1c(C(=O)N(C)C(C)c2ccncn2)oc2c(F)cccc12 (centres undefined)	2	101	-7	7	2	7	·
CC(=O)Nc1cccc(NC(=O)c2sc3ncn(CC(=O)N4CCCCC4)c(=O)c3c2C)c1	3	101	-32	32	·	·	99
C=CCOc1ccc(/C(O)=C2/C(=O)C(=O)N(CCN3CCOCC3)C2c2ccc(C)cc2)cc1 (centres undefined)	-1	97	0	0	0	1	·
CC(=O)Nc1c(C)ccc(CNC(=O)COc2cc(C)ccc2C)c1C	-1	72*	19	-19	-10	34	101
O=c1[nH]cnc2c1sc(=S)n2-c1ccccc1	-1	65*	10	-10	0	-3	100
O=c1ccn(Cc2ccccc2)c2ccccc12	2	72*	17	-17	-10	0	97
COc1ccc(NC(=O)c2sc3nc4n(c(=O)c3c2C)CCC4)c(OC)c1	·	·	·	·	·	·	102
CN(C(=O)c1cc(-c2ccc3c(c2)OCO3)on1)c1ccccc1	7	99	4	-4	1	3	·
C=CCN1C(=O)c2ccc(C(=O)OCC(=O)N(CC)C3CCS(=O)(=O)C3)cc2C1=O (centres undefined)	1	92	7	-7	·	-1	·
CC1(C(=O)NS(=O)(=O)c2ccccc2C(F)(F)F)CCN1C(=O)C1CCCCC1 (centres undefined)	2	62*	·	·	·	·	100
COc1ccc(-c2cnc(N)nc2-c2ccc(OC)cc2O)cc1	2	73*	-20	20	0	3	98
Cc1oc(C)c(C(=O)O)c1C(=O)O	4	92	-5	5	0	0	·
CC(c1ccccc1)N1CC(C(=O)N2CCCC(C(N)=O)C2)CC1=O (centres undefined)	-1	97	14	-14	·	2	·
CCOC(=O)c1cc(C)n(Cc2ccc(OCC)c(OC)c2)c1C	4	99	-5	5	0	2	·
COc1ccc(S(=O)(=O)NC(=O)C2(C)CCN2C(=O)Cc2ccccc2Cl)cc1 (centres undefined)	-1	95	·	·	·	·	102
COc1ccc(CCNC(=O)c2ccc(CSc3ccccc3)o2)cc1	1	97	18	-18	0	3	·
Cc1nn(-c2ccc(N3CCCCC3)nn2)c(C)c1CCC(=O)Nc1ccc(F)cc1	2	95	-49	49	2	3	·
SMILES	FXN GAA850 act	ABCB6 inh MLPCN	SR-BI DiI-HDL act	SR-BI DiI inh	HIF act	AHR act	ABCB6 inh CP1
CCCc1ccc(OCCNC(C)=O)cc1	0	68*	10	-10	·	0	102
c1ccc(N2CCN(c3nc4ccccc4n4cnnc34)CC2)cc1	2	98	-30	30	0	39	·
CC(C)Oc1cccc(-c2cc(C(=O)NN3CCOCC3)c3ccccc3n2)c1	0	82	-28	28	1	28	·
O=C(O)C(Cc1ccccc1)NS(=O)(=O)c1ccc2c(c1)OCCO2 (centres undefined)	-1	68*	19	-19	-1	-1	96
COc1ccc(CNS(=O)(=O)NCc2ccccc2F)cc1	4	70*	12	-12	0	3	96
Cc1cccc(NC(=O)CSc2nc(C)c(Cc3ccccc3)c(=O)[nH]2)c1	1	92	18	-18	0	5	·
O=C(c1ccco1)N1CCC(c2nc3c(nnn3Cc3ccc(F)cc3)c(=O)[nH]2)CC1	0	98	19	-19	0	-1	100
CCOC(=O)N1CCN(S(=O)(=O)c2ccc(F)c(C(=O)Nc3cccc(C)c3C)c2)CC1	0	72*	8	-8	0	-4	99
Cc1ccccc1S(=O)(=O)NC(=O)C1(C)CCN1C(=O)C1(c2ccccc2)CC1 (centres undefined)	0	102	·	·	·	·	101
COc1ccc(-c2cc(C(=O)Nc3cccc(S(=O)(=O)NCc4ccco4)c3)c3ccccc3n2)cc1OC	-8	93	·	·	0	24	·
O=C(c1ccc(CNS(=O)(=O)c2cccc(C(F)(F)F)c2)cc1)N1CCOCC1	1	101	21	-21	0	-2	·
CCOC(=O)c1c(/N=C/c2ccc(C)cc2O)sc2c1CCC2	0	93	3	-3	0	2	·
CC(C)CCNC(=O)CCc1nnc2ccc(N3CCC(C)CC3)nn12	3	97	22	-22	0	-1	100
CCCN=CC1=C(O)CC(c2ccccc2)CC1=O (centres undefined)	-2	93	?	-75	-1	0	·
CCOC(=O)c1cccnc1SCc1cc(=O)n2ccccc2n1	4	99	2	-2	0	29	·
COc1cc(OC)c(C#N)c(S(=O)(=O)Cc2ccccc2)c1	1	68*	-21	21	0	-2	99
COCCN(C(=O)COC(=O)c1cc2ccccc2cc1OC)c1c(N)n(Cc2ccccc2)c(=O)[nH]c1=O	-2	99	-55	55	0	7	·
CN(C)S(=O)(=O)Oc1ccsc1C(=O)Nc1ccccc1Cl	-1	94	-65	65	0	6	·
CCCc1ccc(S(=O)(=O)NCc2nnc(SC)n2C)cc1	2	63*	·	·	0	-2	97
